Source: ChEMBL document CHEMBL1124897, “(1-Pyrenylmethyl)amino alcohols, a new class of antitumor DNA intercalators. Discovery and initial amine side chain structure-activity studies” (1990)

Experiments:
Format in all cases: functional, Mus musculus
P388 [1] = assay: In vivo antitumor activity against murine lymphocytic leukemia P388 measured as percent increase in life span
Method in brief: (§1)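 Male CD2-F1 mice (20 ± 3 g) implanted ip with 1 × 10^6 viable P388 cells on day 0. Drug given ip as aqueous suspension or solution in 0.9% NaCl or 5% dextrose on days 1, 5 and 9, dosed per body weight in mg/kg. Several dose levels bracketing the LD20 were tested, six mice per dose. Deaths before the control median day of death were counted as drug toxicity.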

P388 [2] = assay: In vivo antitumor activity against murine lymphocytic leukemia P388 measured as lethal dose […]; set-up: unit: mg/kg; method in brief: as §1
P388 [3] = assay: In vivo antitumor activity against murine lymphocytic leukemia P388 measured as optimal dose
Method in brief: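 Male CD2-F1 mice (20 ± 3 g) implanted ip with 1 × 10^6 viable P388 cells on day 0. Compound given ip as aqueous suspension or solution in 0.9% NaCl or 5% dextrose on days 1, 5 and 9, dosed per mg/kg body weight. Several doses bracketing LD20 were tested, six mice per dose. %ILS was calculated from median day of death of treated versus control mice. Values are optimal from at least two experiments.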

Compound | ILS (P388 [1]) [%] | LD20 (P388 [2]) | Optimal dose (P388 [3]) [mg/kg]
CC(C)(CO)NCc1ccc2ccc3cccc4ccc1c2c34.Cl | 45 | 450 | 250
CC(CO)NCc1ccc2ccc3cccc4ccc1c2c34.Cl (stereo not given) | 25 | 600 | 220
CC(C)C(CO)(CO)NCc1ccc2ccc3cccc4ccc1c2c34.Cl | 55 | 300 | 450
Cl.c1cc2ccc3ccc(CNCCCN4CCOCC4)c4ccc(c1)c2c34 | 20 | 150 | 150
CC(CO)(CO)NCc1ccc2ccc3cccc4ccc1c2c34.Cl | 125 | 300 | 300
CC(O)C(C)(CO)NCc1ccc2ccc3cccc4ccc1c2c34.Cl (stereo not given) | 77 | 125 | 125
Cl.OCC(O)C(CO)NCc1ccc2ccc3cccc4ccc1c2c34 (stereo not given) | 25 | 140 | 125
CCC(CO)(CO)NCc1ccc2ccc3cccc4ccc1c2c34.Cl | 140 | 340 | 303
CC(=O)OCC(COC(C)=O)(COC(C)=O)NCc1ccc2ccc3cccc4ccc1c2c34 | 30 | 500 | 315
OCC1OC(O)C(NCc2ccc3ccc4cccc5ccc2c3c45)C(O)C1O (stereo not given) | 20 | 400 | 450
Cl.OCC(CO)(CO)NCc1ccc2ccc3cccc4ccc1c2c34 | 90 | 215 | 198
CCOCC(CO)(CO)NCc1ccc2ccc3cccc4ccc1c2c34.Cl | 30 | 225 | 168
CC(O)CNCc1ccc2ccc3cccc4ccc1c2c34.Cl (stereo not given) | 28 | 600 | 300
Cl.OCCNCc1ccc2ccc3cccc4ccc1c2c34 | 31 | 220 | 221
CCC(CO)NCc1ccc2ccc3cccc4ccc1c2c34.Cl (stereo not given) | 25 | 450 | 366
